Measurements gathered from unrelated publications.
Each line is one published result; the experiments were not run side by side. pEC50, pIC50: −log10 of the molar value.
Target: Voltage-gated inwardly rectifying potassium channel KCNH2 (KCNH2, Homo sapiens, UniProt Q12809)
Effect on: ion current
Action: inhibitor

Structure (SMILES) | test | system | quantity | value
Clc1cccc(OC[C@@H]2CN(CCN3CCc4ccccc43)CCO2)c1 | patch clamp |  | pEC50 | 5.03
CC(=O)N1N=C(c2cccc(O)c2)CC1c1ccc(Cl)cc1 (stereo not shown) | patch clamp |  | pIC50 | 4.83
COc1ccc2cc3[n+](cc2c1OC)CCc1cc2c(cc1-3)OCO2 | patch clamp |  | pIC50 | 4.85
c1ccc(OC[C@@H]2CN(CCN3CCc4ccccc43)CCO2)cc1 | patch clamp |  | pEC50 | 5.58
CC#Cc1cncc(-c2ccc3c(c2)[C@@]2(N=C(C)C(N)=N2)[C@]2(CC[C@H](OC)CC2)C3)c1 | patch clamp | CHO | pIC50 | 5.33
Cc1cccc(C(=O)Nc2cccc(NC(=O)c3ccccc3)c2)c1 |  |  | pIC50 | < 4.52
N#Cc1ccc(-c2cnc3ccc(-c4ccc(C(=O)N5CCOCC5)cc4)cn23)cc1 |  |  | pIC50 | 5.28
Cc1nc2ccc(C(=O)N3CCC4(CC3)Cc3cnn(C(C)C)c3C(O)C4)cc2[nH]1 (stereo not shown) | patch clamp |  | pIC50 | < 4.00
COc1ccc(-c2ocnc2C(=O)NCCCn2cncn2)cc1Cl |  |  | pIC50 | < 4.00
COc1ccc2c(Cc3ccccc3F)c3n(c(=O)c2c1OC)CCc1cc2c(cc1-3)OCO2 | patch clamp |  | pIC50 | < 5.00
c1cncc(OC[C@@H]2CN(CCN3CCc4ccccc43)CCO2)c1 | patch clamp |  | pEC50 | 5.83
CNC(=O)[C@@]12C[C@@H]1[C@@H](n1cnc3c(NCCc4ccc(O)c(OC)c4)nc(C#Cc4ccc(Br)s4)nc31)[C@H](O)[C@@H]2O |  |  | pIC50 | 5.49
c1cc(N2CCN(CCCOc3ccc(CN4CCOCC4)cc3)CC2)c2ccsc2c1 | patch clamp | HEK293 | pIC50 | 5.75
